Test results from ChEMBL document CHEMBL4513216, “Probing the Open Global Health Chemical Diversity Library for Multistage-Active Starting Points for Next-Generation Antimalarials” (ACS Infect Dis, 2020).

assay: Toxicity liver stage against HepG2, at 10uM; type: cell-based; parameters: test concentration 10 uM, cell line HepG2-A16-CD81EGFP; conditions: human, HepG2-A16-CD81EGFP cells; read-out: INHIBITION
How it was run: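 Uninfected HepG2-A16-CD81EGFP cells, 3 × 10^3 per well, 1536-well, plated on prespotted compound at 10 μM final, parasite-free screening media added to match infected plates; puromycin 10 μM positive, DMSO 0.5% negative; run in parallel with 48 h PbLuc assay at 37 °C, 5% CO2; viability by CellTiter-Glo luminescence, normalized to controls.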

| Compound | cytotoxicity at 10 µM [%] |
| --- | --- |
| Cc1cc(C)c(CNC(=O)N(C)Cc2sccc2C)c(=O)[nH]1 | -1.77 |
| CCN(Cc1ccoc1)C(=O)Nc1ccccc1CN1CCOCC1 | -14.8 |
| Cc1cc(C)n(-c2ccnc(N3CCC(C(=O)N4CCCC4)CC3)n2)n1 | -9.87 |
| N#Cc1ccccc1N1CCCN(C(=O)CCn2cccn2)CC1 | -13.1 |
| Cc1csc(C(Cc2ccsc2)NC(=O)CN(C)Cc2cccnc2)n1 (stereo unspecified) | 0.471 |
| CC(=O)Nc1nc(C(=O)N2CCCCC2Cn2cc(C)cn2)cs1 (stereo unspecified) | -17.1 |
| CCCN1CCN(C(=O)c2ccn(COc3ccc(F)cc3)n2)CC1 | 8.88 |
| Cc1cccc(COC[C@@]23CCC[C@@H]2CN(C(=O)Cc2ccco2)C3)n1 | -109 |
| COc1ncccc1C(=O)NCCn1nc(C)ccc1=O | -7.69 |
| O=C(NCc1ccccc1CN1CCCC1)Nc1cccnc1 | 6.75 |
| CC(C)c1nc2n(n1)CC(NCc1nnnn1C1CC1)CC2 (stereo unspecified) | -1.4 |
| O=C(Cn1cccnc1=O)NC(Cc1ccsc1)c1nccs1 (stereo unspecified) | -4.44 |
| CC(C)c1cc(NCC2(N(C)C)CCCC2)ncn1 | 4.22 |
| CCOc1ccc(-c2ccnc(CC)n2)cc1C(=O)O | -11.1 |
| CN(Cc1cccnc1)c1nccc(N2CCN[C@H]3CS(=O)(=O)C[C@H]32)n1 | 5.82 |
| CN(C)CCN1CC2(CCCN(c3ccc(Cl)cn3)C2)CCC1=O (stereo unspecified) | 2.69 |
| CCOc1ccnc(N2CCN(C(=O)c3ccncc3)CC2)n1 | -4.6 |
| Cc1ccc(-n2nnnc2SCN2CCCCC2=O)cc1C | -46.6 |
| Cc1nc(-c2cccc(C(=O)O)c2)cc(C2CCN(C(C)C)C2)n1 (stereo unspecified) | 5.32 |
| O=C(NCCc1cccnc1)c1cn(CCN2CCNCC2)nn1 | -7.82 |
| COC(=O)c1ccc(CN[C@@H]2COC[C@H]2Cc2cc(C)no2)cc1 | -23 |
| CS(=O)(=O)N1CCC2(COCc3cnc(-c4ccccc4)nc32)C1 (stereo unspecified) | 1.22 |
| Cc1occc1C(=O)NCC(=O)N(C)CCCOc1ccccc1 | -50.2 |

| Compound | cytotoxicity at 10 µM [%] |
| --- | --- |
| COCCCC(=O)NC1(c2cccc(Br)c2)CC1 | 2.11 |
| CN1[C@@H]2CC[C@H]1CN(C(=O)c1nnc3n1CCCC3)CC2 | -10.6 |
| CC(C)n1ccnc1C1CCCN(Cc2ccc(F)c(F)c2)C1 (stereo unspecified) | 3.89 |
| CC(C#N)NS(=O)(=O)c1ccc2c(c1)N(C)CCC2 (stereo unspecified) | -4.28 |
| CCc1nc(NCCc2c(C)nn(CC)c2C)c2cnn(C)c2n1 | 9.33 |
| COCC(=O)N1CCN(C(=O)Cc2cccs2)[C@H]2CS(=O)(=O)C[C@H]21 | 2.21 |
| COc1ccc(C2c3c(N)nc(SC)nc3N=C3CCCC(=O)C32)cc1 (stereo unspecified) | -18.7 |
| COc1ccc(OC)c2c(C)cc(N(C)CCO)nc12 | 6.36 |
| CO[C@H]1CN(C(=O)c2cccc(C)n2)CC[C@@]12CCCO2 | -6.6 |
| O=C(NCC(O)c1ccc(F)cc1F)c1ccccc1F (stereo unspecified) | 13.9 |
| COc1ccc2c(c1)CC(NCc1cccc(OCC(N)=O)c1)CC2 (stereo unspecified) | -40.4 |
| CC(CN1CCOCC1)n1cncc1-c1cnn(Cc2ccccc2)c1 (stereo unspecified) | 6.33 |
| CC(C)c1noc(-c2ccc(-n3cnc(C(=O)O)c3)nc2)n1 | -2.06 |
| CCn1nc(C)c(C(C)NC(=O)c2cnc(N(C)C)nc2C)c1C (stereo unspecified) | 5.19 |
| Cc1nn(CCO)c(C)c1CN1CCN(C2CCCCC2)C(=O)C1 | 0.541 |
| O=C(COc1ccccc1NCc1ccoc1)N1CCOCC1 | 3.61 |
| Cn1ncc2c1CCCC2NCc1ccc(Cl)s1 (stereo unspecified) | 7.6 |
| COCCc1noc(CNC(C)(CO)C2CCCCC2)n1 (stereo unspecified) | 7.88 |
| Cc1nc(N2CCOc3ccc(CO)cc3C2)c2nc(C)oc2n1 | 7.91 |
| COc1ccc(-c2ccccc2CCN)c(OC)c1OC | 2.79 |
| CCOc1ccccc1C(CC(=O)Nc1ccccc1)NC(C)=O (stereo unspecified) | -2.86 |
| O=C(c1cccnc1)N1CCN(c2ccnc3ccsc23)CC1 | 5.77 |
| CC(C)(O)CN1CCN(C(=O)COC2CCCCC2)CC1 | -2.77 |

| Compound | cytotoxicity at 10 µM [%] |
| --- | --- |
| NC(=O)CCNC(=O)C1(N2CCCCC2)Cc2ccccc2C1 | -8.56 |
| CCC(CNC(=O)c1ccco1)N1CCc2ccccc2C1 (stereo unspecified) | 18.3 |
| CCC(CC)C(=O)NCc1cn2cc(Br)ccc2n1 | 5.17 |
| Cc1nc2c(c(C)c1CC(=O)Nc1ccccc1F)c(=O)[nH]n2C | 0.177 |
| CC(C)C1=NOC2(CCN(S(C)(=O)=O)CC2)C1 | 6.47 |
| CO[C@H]1CCN(c2nnc(C)s2)C[C@@H]1Cc1ccccc1 | 11.8 |
| O=C(c1cnco1)N1CCC(Cc2cccc3ncccc23)CC1 | 6.79 |
| COCC(=O)N1CCC(c2cc(N(C)C)cc(C)n2)CC1 | 8.6 |
| COc1ccc(CNC(=O)Nc2cccnc2N2CCCC2)cc1 | -21.5 |
| CCN(CC)C(=O)CN1CCc2c(nc(C3CCNCC3)nc2NC)C1 | 5.07 |
| CCCN(CC)C(=O)c1nc2c(n1C)CCN(Cc1ccccc1)C2 | 7.28 |
| Cc1nn(C)c(Cl)c1C1CCCN1Cc1nc(-c2ccco2)no1 (stereo unspecified) | -11.8 |
| Cn1ccnc1CN1CCN(Cc2ccc(C#N)cc2F)CC1 | -13.2 |
| COc1nn(C)cc1C(=O)N1CCC(C)CC1 | 5.97 |
| CN(C)C(=O)c1c[nH]nc1C1CCN(S(=O)(=O)c2ccccc2)CC1 | -0.358 |
| COC(C)c1nc(CN2CCCNCC2)cs1 (stereo unspecified) | -3.78 |
| O=C1CCCN1CCc1noc(-c2ccc(Cl)cc2)n1 | 7.9 |
| COCC(NC(=O)NCc1cccc(Cl)c1)c1ccco1 (stereo unspecified) | 6.4 |
| Cc1nc2c(N(CCC(N)=O)CCc3ccccc3)ncnc2o1 | 4.6 |
| Cc1noc(CN(C)C(=O)c2n[nH]c(N)c2-c2ccccc2)n1 | -2.14 |
| Cc1cc(C(=O)NC2CCN(CC(N)=O)CC2)nn1C(C)(C)C | -5.22 |
| CCNc1cc2c(nn1)CCN(C(=O)c1ccnc(N(C)C)c1)C2 | -20.9 |
| O=C(c1cnc(C2CC2)s1)N1CCCCC1Cn1cccn1 (stereo unspecified) | 2.43 |

| Compound | cytotoxicity at 10 µM [%] |
| --- | --- |
| Cc1nc2ccccc2nc1CN1CCc2c(nc(C3CC3)n2C)C1 | 7.97 |
| COc1ccncc1NCc1ccsc1 | 19 |
| CCN(Cc1cnc(-c2ccccn2)nc1)C1CCS(=O)(=O)C1 (stereo unspecified) | -5.24 |
| CC(=O)N1CC[C@@H]2O[C@@H](COCC(=O)N3CCCC3)CC[C@@H]21 | -7.73 |
| O=C(C1CC1)N1CCCC(c2nc(O)cc(-c3ccncc3)n2)C1 (stereo unspecified) | 31.2 |
| Cc1ccsc1-c1nc(CN(C)Cc2noc(C(C)C)n2)c(C)o1 | -5.85 |
| O=C(Nc1cc(C(F)(F)F)c[nH]c1=O)C1CCCNC1 (stereo unspecified) | 5.15 |
| CNC(=O)C1Cn2ccnc2C2(CCN(Cc3c(C)noc3C)CC2)O1 (stereo unspecified) | -68.6 |
| COc1ccc(CN2C[C@@H]3CN(S(=O)(=O)C4CC4)C[C@@H]3C2=O)cc1 | -4.01 |
| C[C@@H]1CN(C(=O)c2nc3sccn3c2-c2ncc[nH]2)C[C@H](C)O1 | 3.85 |
| Cc1nc(-c2ccco2)ccc1C(=O)N1CCc2nnc(N)cc2C1 | -7.09 |
| COc1ncccc1CNCc1cnc(N2CCOCC2)nc1 | 2.38 |
| Cc1nn(CC(C)C)c(N(C)C)c1CNCCS(C)(=O)=O | 6.59 |
| c1ccc(COC[C@H]2CC[C@H]3[C@H](CCN3Cc3ccccn3)O2)nc1 | -84.7 |
| Cc1cnn(CC(C)NCc2ccc(-n3cccn3)cc2)c1 (stereo unspecified) | 1.44 |
| O=C(NCCc1nnc[nH]1)Nc1cccc(SC(F)F)c1 | -42.4 |
| Cc1nc(CC2CCCN(Cc3nc4ccccc4c(=O)[nH]3)C2)no1 (stereo unspecified) | -44 |
| O=C(Nc1cc(CSCCO)ccn1)c1cc2ccccc2[nH]1 | 17.3 |
| CC(=O)c1c(O)ccnc1C(F)(F)F | 2.34 |
| OC[C@@H](O)CN(CCC(F)(F)F)c1ncc(Cl)cn1 | 12.8 |
| Cc1nc(CN2C(=O)C[C@H]3[C@H]2CCN3CC2CCOC2)cs1 (stereo partly specified) | -151 |
| Cc1ccc(C(=O)N2CCCC(c3nncn3C)C2)c(C)c1 (stereo unspecified) | -14.1 |
| COc1cccc2[nH]c(C(=O)N3CCNCC3C(N)=O)cc12 (stereo unspecified) | 4.57 |

| Compound | cytotoxicity at 10 µM [%] |
| --- | --- |
| CCC[C@H]1CN(Cc2cc(C)no2)C[C@@H]1NC(=O)C1(COC)CCC1 | 3.06 |
| CCCc1nnc(N2CCN(c3cccc(OC)c3)C(=O)C2)o1 | 9.52 |
| Cc1nc(NC(=O)NC(CS(C)(=O)=O)c2ccccc2)sc1C (stereo unspecified) | -1.32 |
| Cn1cccc1C(=O)N1CCC2(CC1)CN(c1ccsc1)C(=O)CO2 | -76.9 |
| CCn1nc(C)c2nc(C)nc(NCCc3ccc(C)cc3)c21 | 50.9 |
| O=C([C@@H]1C[C@H]2[C@H](CCN2Cc2nccs2)O1)N1CCOCC1 | -8.66 |
| O=C(c1cc(CC2(NC3CCCCC3)COC2)no1)N1CCCCC1 | 7.65 |
| Cc1c[nH]nc1C1CCN(S(=O)(=O)N(C)C)CC1 | 0.462 |
| Cc1nnc(CN(C)Cc2ccc(C(=O)Nc3sccc3C#N)cc2)o1 | -6.88 |
| Cc1nnc(C(NS(=O)(=O)c2cc(F)c(C)cc2F)C(C)C)[nH]1 (stereo unspecified) | -5.19 |
| Cc1nc(CO[C@@H]2CN(Cc3ccsc3)[C@@H]3COC[C@@H]32)cs1 | 3.04 |
| CCN1C(=O)C2(CCCCC2)NC12CCSCC2 | -149 |
| Cc1cnn(CC2CN(Cc3nc(N)c4ccccc4n3)CCO2)c1 (stereo unspecified) | 5.9 |
| O=C(O)c1nc(SCc2ccc(F)cc2)ncc1Br | -3.11 |
| O=S(=O)(C1CC1)N1CCOCC2(CCN(c3ccccn3)C2)C1 (stereo unspecified) | 12.9 |
| CCNc1ncc(C(=O)NCCCc2ccncc2)cn1 | 0.562 |
| CN(C)CCOCc1nnc2n1CCN(Cc1ccco1)C2 | 7.55 |
| Cn1cc(C(=O)N2CCCC2c2[nH]ncc2C(N)=O)cn1 (stereo unspecified) | -7.05 |
| O=C(CC1CCCC1)N1C[C@H](Oc2cccnc2)[C@H]2OCCC[C@H]21 | 3.82 |
